Measured values: paper PMC3253265 (Immunity, 2011)

Experiments:
[1] = tested on: 42F3 T cells; assay: p3A1 antagonist assay; assay type: cell-based; settings: 42F3 T cells stimulated with 100nM p4B3, range of p3A1 concentrations, same APC
Method in brief: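 Antagonism assay: 42F3 hybridoma cells were stimulated with an agonist peptide at 100nM. The test peptide was added over a range of concentrations, and IL-2 production was read by ELISA. Anti-CD3 (2C11) and/or native peptide served as IL-2 sensitivity controls. No peptide and an irrelevant H2-Ld MCMV epitope controlled for peptide-independent IL-2.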

[2] = tested on: 42F3 T cells; assay type: cell-based; settings: CD8+ and CD8− 42F3 T cell lines, peptide-loaded APCs, up to 100μM peptide
[3] = tested on: 42F3 TCR on CD8αβ− 42F3 T cells; assay type: binding
Method in brief: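 42F3 hybridoma transfectants supplied the TCR. RBCs were biotinylated with biotin-X-NHS and then bound to streptavidin. Borosilicate beads were cleaned, silanized and reacted with streptavidin-maleimide. Both carried […] biotin-tagged single-chain H2-Ld-peptide complexes, the same ones used for SPR. Flow cytometry measured site densities of TCR on cells and pMHC on RBC or beads. Micropipette adhesion frequency and thermal fluctuation assays were run.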

[4] = tested on: 42F3 TCR; assay: Fluorescent 42F3-tetramer staining of peptide-loaded APCs; assay type: cell-based
Method in brief: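 Tetramers were made by complexing C-terminally biotinylated recombinant 42F3 TCR with PE-labelled streptavidin. They were used to stain peptide-loaded APCs, with fluorescence read by flow cytometry. Staining was compared against SPR-derived 3D affinities of the pMHC ligands.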

[5] = tested on: 42F3 TCR; assay: SPR; assay type: binding, mouse; settings: sc H2-L^d constructs
[6] = tested on: 42F3 T cells; assay: Fluorescent sc H2-L^d-tetramer staining of 42F3 T cells; assay type: cell-based
[7] = tested on: 42F3 T cells; assay type: cell-based; settings: recombinant H2-L^d-Ig dimers, CD8+ 42F3 T cells, IL-2 release
Method in brief: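 CD8+ 42F3 hybridoma transfectants were stimulated with recombinant H2-Ld-Ig dimers loaded with peptide instead of APC-presented peptide. IL-2 release was read by ELISA. Anti-CD3 (2C11) and/or native peptide controlled IL-2 sensitivity. No-peptide and irrelevant H2-Ld MCMV epitope controls covered peptide-independent IL-2.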

SPLDSLWWI [p3A1]
effect on agonist (p4B3) induced activation [1]: not influenced
IL-2 response [2]: failed to induce a strong IL-2 response
2D-Ackon [3]: weak
2D-koff, rank among the peptides ([3]; H2-L^d-peptide): slowest 2D-koff
42F3-tetramer staining of peptide-loaded APCs [4]: stain
SPR derived 3D affinity (KA), rank among the peptides [5]: highest affinity
H2-L^d-peptide-tetramer staining of 42F3 T cells [6]: did not stain
stimulation of 42F3 T cells by peptide-loaded H2-L^d-Ig dimers [7]: failed to stimulate
